The source of these data is ChEMBL document CHEMBL6115053, “Optimization and Characterization of N-Acetamide Indoles as Antimalarials That Target PfATP4” (J Med Chem, 2025).

In data set [1] the test system is Plasmodium falciparum. Description: Antiplasmodial activity against asexual Plasmodium falciparum 3D7 infected in human […] cells assessed as reduction in parasite growth measured for 72 hrs by LDH assay. It counts as functional, organism-based. The settings on record: 3D7, 72 h.
The next data set deals with HepG2. The data set can be described thus: Cytotoxicity against human HepG2 cells assessed as inhibition of cell growth incubated for 48 hrs by celltiterglo assay. It counts as toxicity, cell-based. Conditions: hepg2, 48 h.
Data set [2] can be described thus: Aqueous solubility in PBS buffer at pH 7.4. Type of data set: physicochemical.
A short description of data set [3]: Metabolic stability in human liver microsome assessed as intrinsic clearance. It counts as ADME. Conditions: microsomes.
The nature of data set [4]: Metabolic stability in rat hepatocyte […] assessed as intrinsic clearance measured per 10^6 cells. It counts as ADME, cell-based. Conditions: hepatocytes.
Data set [5] in a line: Lipophilicity, logD of compound at pH 7.4 by shake-flask method. Conditions: buffer. It counts as physicochemical.
The subject of data set [6] is Plasmodium falciparum. The data set can be described thus: Antimalarial activity against synchronized-ring stage Plasmodium falciparum 3D7 assessed as reduction in parasitemia at 10 times EC50 measured at 72 hrs post-treatment by LDH assay. It counts as functional, organism-based. The method in brief: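 Parasite reduction ratio assay in P. falciparum 3D7 with an LDH read-out. Means and SDs were taken from three replicate experiments.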

A short description of data set [7]: Metabolic stability in mouse liver microsome assessed as intrinsic clearance. The settings on record: microsomes. It counts as ADME.
In data set [8] the test system is Plasmodium falciparum. Description: Antiplasmodial activity against wild type Plasmodium falciparum 3D7 incubated for 48 hrs. It counts as functional, organism-based. The settings on record: 3D7, 48 h.
The subject of data set [9] is Plasmodium falciparum. The data set can be described thus: Antiplasmodial activity against multi-drug resistant Plasmodium falciparum Dd2. It counts as functional, organism-based.
Data set [10] relates to Plasmodium falciparum. Description: Antiplasmodial activity against multidrug resistant Plasmodium falciparum W2mef incubated for 48 hrs by SYBR staining based fluorometer assay. Type of data set: functional, organism-based.
The test system of data set [11] is Plasmodium falciparum. The data set can be described thus: Antiplasmodial activity against multidrug resistant Plasmodium falciparum Cam3.1 incubated for 48 hrs by SYBR staining based fluorometer assay. Type of data set: functional, organism-based. The settings on record: Cam3.1, 48 h.
The subject of data set [12] is Plasmodium falciparum. The data set can be described thus: Antiplasmodial activity against Plasmodium falciparum 3D7 infected in RBC assessed as reduction in parasite growth measured for 8 hrs by Giemsa-staining based microscopic analysis. Type of data set: functional, organism-based. The essentials: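 Giemsa-stained thin smears were read at 8 h and the percentages of extracellular and intracellular parasites counted, compared with untreated parasites at 0 h.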

SMILES strings stand for the structures. Converted amounts (≈) assume the structure as drawn. The source made the active and inactive calls. No cut-off for these calls is given here.

In the case of `Cn1cc(-c2ccc3ccn(CC(=O)Nc4ccccc4Cl)c3n2)cn1`, the EC50 in the data set on Plasmodium falciparum [1] was 1530 nM. Also, the CC50 in the data set on HepG2 was greater than 40000 nM. Besides, the kinetic solubility in data set [2] came out at 2.5 µM (≈ 0.915 µg/mL). The “intrinsic clearance (CLint)” value in data set [3] was 458 µL/min/mg; in data set [4] it was 92 uL/min/10^6 cells. In data set [5], this molecule displayed a logD of 3.3.
For `Cn1cc(-c2ccc3ccn(CC(=O)Nc4ccccc4Cl)c3c2)c(C(F)(F)F)n1`, the EC50 with Plasmodium falciparum [1] came to 43 nM. Also, the CC50 in the data set on HepG2 was greater than 40000 nM. Moreover, the kinetic solubility in [2] is 2.5 µM (≈ 1.08 µg/mL). The “intrinsic clearance (CLint)” value was determined as 488 µL/min/mg in data set [3] and 92 uL/min/10^6 cells in data set [4]. Further, the logD in [5] was 4.7.
Consider `CCc1nc(N)nc(N)c1-c1ccc(Cl)cc1`, for which the result in the data set with Plasmodium falciparum [6] was Active.
Consider `Cn1cc(-c2ccc3c(Cl)cn(CC(=O)Nc4ccccc4Cl)c3c2)cn1`, for which the EC50 with Plasmodium falciparum [1] was determined as 138 nM. In addition, the cytotoxic concentration (CC50) with HepG2 is greater than 40000 nM. The molecule also showed a kinetic solubility in data set [2] of less than 2.5 µM. Further, the “intrinsic clearance (CLint)” value in data set [3] came out at 65 µL/min/mg; in data set [7], 177 µL/min/mg; in data set [4], 29 uL/min/10^6 cells. In [5], this molecule showed a logD of 4.6.
Turning to `COc1cc(NC(=O)Cn2ccc3ccc(-c4cn(C)nc4C)cc32)cc(OC)c1OC`, the EC50 in the data set on Plasmodium falciparum [1] was found to be 100 nM. Moreover, the CC50 in the data set with HepG2 is greater than 40000 nM. Further, the kinetic solubility in [2] was 8.6 µM (≈ 3.74 µg/mL). For the same molecule, the results for the “intrinsic clearance (CLint)” value in [3], in [7] and in data set [4] were 105 µL/min/mg, 207 µL/min/mg and 11 uL/min/10^6 cells, respectively. The same molecule gave a logD in data set [5] of 3.2.
In the case of `COc1cc(NC(=O)Cn2cc(Cl)c3cc(F)c(-c4cn(C)nc4C)cc32)cc(OC)c1OC`, the EC50 in the data set on Plasmodium falciparum [1] stood at 108 nM. Moreover, the CC50 in the data set on HepG2 was greater than 40000 nM. In data set [2], this molecule registered a solubility (kinetic) of 2.5 µM (≈ 1.22 µg/mL). For the same molecule, the “intrinsic clearance (CLint)” value in data set [3] worked out at 64 µL/min/mg; in data set [7], 73 µL/min/mg; in [4] it was 5.7 uL/min/10^6 cells. Besides, in data set [5], the logD is 4.8.
With `O[C@@H](c1cc(C(F)(F)F)nc2c(C(F)(F)F)cccc12)[C@H]1CCCCN1` (racemic) [(S,R)-MEFLOQUINE], the EC50 was determined as 23 nM in the data set with Plasmodium falciparum [8], 35 nM in the data set with Plasmodium falciparum [9], 64 nM in the data set on Plasmodium falciparum [10] and 9 nM with Plasmodium falciparum [11].
For `CCN(CC)CCCC(C)Nc1ccnc2cc(Cl)ccc12` (stereo not drawn), the outcome in the data set with Plasmodium falciparum [6] and with Plasmodium falciparum [12] was Active.
On to `COc1cc(NC(=O)Cn2ccc3ccc(-c4cnn(C)c4)cc32)cc(OC)c1OC`, for which the EC50 in the data set on Plasmodium falciparum [1] is 385 nM. Moreover, the CC50 in the data set on HepG2 was greater than 40000 nM. Further, the kinetic solubility in data set [2] was 4.6 µM (≈ 1.93 µg/mL). Besides, the results for the “intrinsic clearance (CLint)” value in data set [3] and in data set [4] were 95 µL/min/mg and 4.6 uL/min/10^6 cells, respectively. Moreover, the logD in [5] was 3.5.
Consider `COc1cc(NC(=O)Cn2cc(Cl)c3ccc(-c4cnn(C)c4)cc32)cc(OC)c1OC`, for which the EC50 in the data set with Plasmodium falciparum [1] worked out at 49 nM. Besides, the CC50 with HepG2 was greater than 40000 nM. In data set [2], this molecule yielded a solubility (kinetic) of 2.5 µM (≈ 1.14 µg/mL). In addition, the “intrinsic clearance (CLint)” value is 15 µL/min/mg in data set [3], 53 µL/min/mg in data set [7] and less than 1 uL/min/10^6 cells in data set [4]. Further, the logD in data set [5] came to 4.2.
Regarding `Cc1nn(C)c(C)c1-c1ccc2ccn(CC(=O)Nc3ccccc3Cl)c2c1`, the EC50 in the data set with Plasmodium falciparum [1] worked out at 310 nM. Also, the CC50 with HepG2 is greater than 40000 nM.
With `Cc1nnc(-c2ccc3ccn(CC(=O)Nc4cccnc4Cl)c3c2)o1`, the EC50 in the data set with Plasmodium falciparum [1] was determined as 1170 nM. Moreover, the CC50 with HepG2 was greater than 40000 nM. The same molecule yielded a kinetic solubility in data set [2] of 73 µM (≈ 26.8 µg/mL). Moreover, the “intrinsic clearance (CLint)” value in data set [3] turned out to be 57 µL/min/mg; in [4] it was 27 uL/min/10^6 cells. In [5], this molecule showed a logD of 2.1.
With `Cc1ccc(NC(=O)Cn2ccc3ccc(-c4nnc(C)o4)cc32)cc1`, the EC50 with Plasmodium falciparum [1] is 5350 nM. The CC50 in the data set on HepG2 was greater than 40000 nM.
`Cc1ncc(-c2ccc3ccn(CC(=O)Nc4ccccc4Cl)c3c2)s1`: the EC50 with Plasmodium falciparum [1] amounted to 1900 nM. Further, in the data set with HepG2, the CC50 was greater than 40000 nM.
As to `Cn1cc(-c2ccc3c(F)cn(CC(=O)Nc4ccccc4Cl)c3c2)cn1`, the EC50 in the data set with Plasmodium falciparum [1] turned out to be 330 nM. The CC50 in the data set on HepG2 was greater than 40000 nM.
As for `Cc1c(-c2ccc3ccn(CC(=O)Nc4ccccc4Cl)c3c2)cnn1C`, the EC50 in the data set with Plasmodium falciparum [1] was 248 nM. Besides, the CC50 with HepG2 was greater than 40000 nM.
Regarding `Cc1cn(CC(=O)Nc2ccccc2Cl)c2cc(-c3cnn(C)c3)ccc12`, in the data set on Plasmodium falciparum [1], the EC50 came out at 868 nM. Also, the CC50 in the data set with HepG2 is greater than 40000 nM.
With `Cn1cc(-c2ccc3c(Br)cn(CC(=O)Nc4ccccc4Cl)c3c2)cn1`, the EC50 in the data set on Plasmodium falciparum [1] is 165 nM. Also, the CC50 with HepG2 was greater than 40000 nM.
